From ChEMBL document CHEMBL1143773, “Synthesis and studies on antidepressant and anticonvulsant activities of some 3-(2-furyl)-pyrazoline derivatives” (Eur J Med Chem, 2007)
The source made the active and inactive calls. The calls are words filed in the database; no cut-off is given here.

Columns and labels:
Mus musculus [1] = experiment: Anticonvulsant activity against metrazole-induced seizures in Albino mouse at 30 mg/kg, ip after 4 hrs by scMet; assay type: functional, organism-based; set-up: dose 30 mg/kg
In short: (§1)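 Phase I protocol of the NINCDS antiepileptic drug development programme in albino mice, covering MES, subcutaneous pentylenetetrazole (metrazol) and rotarod neurotoxicity. Doses were 30, 100 and 300 mg/kg, read at 1/2 h and 4 h. One animal per dose and time point, scored as 0/1 (no activity) or 1/1 (noticeable activity).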

Mus musculus [2] = experiment: Anticonvulsant activity in Albino mouse by MES test at 100 mg/kg, ip after 30 mins; assay type: functional, organism-based; set-up: dose 100 mg/kg; in short: as §1
Mus musculus [3] = experiment: Anticonvulsant activity against metrazole-induced seizures in Albino mouse at 100 mg/kg, ip after 4 hrs by scMet assay; assay type: functional, organism-based; set-up: dose 100 mg/kg; in short: as §1
Mus musculus [4] = experiment: Anticonvulsant activity in Albino mouse at 300 mg/kg, ip after 4 hrs by MES test; assay type: functional, organism-based; set-up: dose 300 mg/kg; in short: as §1
Mus musculus [5] = experiment: Anticonvulsant activity against metrazole-induced seizures in Albino mouse at 100 mg/kg, ip after 30 mins by scMet assay; assay type: functional, organism-based; set-up: dose 100 mg/kg; in short: as §1
Mus musculus [6] = experiment: Anticonvulsant activity against metrazole-induced seizures in Albino mouse at 30 mg/kg, ip after 30 mins by scMet assay; assay type: functional, organism-based; set-up: dose 30 mg/kg; in short: as §1
Mus musculus [7] = experiment: Neurotoxicity in Albino mouse at 30 mg/kg, ip after 30 mins by RotaRod test; assay type: toxicity, organism-based; set-up: dose 30 mg/kg, route intraperitoneal; details: in vivo, 0.5 h; in short: as §1
Mus musculus [8] = experiment: Anticonvulsant activity against metrazole-induced seizures in Albino mouse at 300 mg/kg, ip after 30 mins by scMet assay; assay type: functional, organism-based; set-up: dose 300 mg/kg; in short: as §1
Mus musculus [9] = experiment: Anticonvulsant activity in Albino mouse by MES test at 30mg/kg, ip after 30 mins; assay type: functional, organism-based; in short: as §1
Mus musculus [10] = experiment: Anticonvulsant activity in Albino mouse at 100 mg/kg, ip after 4 hrs by MES test; assay type: functional, organism-based; set-up: dose 100 mg/kg; in short: as §1
Mus musculus [11] = experiment: Anticonvulsant activity in Albino mouse at 30 mg/kg, ip after 4 hrs by MES test; assay type: functional, organism-based; set-up: dose 30 mg/kg; in short: as §1
Mus musculus [12] = experiment: Neurotoxicity in Albino mouse at 100 mg/kg, ip after 4 hrs by RotaRod test; assay type: toxicity, organism-based; set-up: dose 100 mg/kg, route intraperitoneal; details: in vivo; in short: as §1
Mus musculus [13] = experiment: Neurotoxicity in Albino mouse at 300 mg/kg, ip after 4 hrs by RotaRod test; assay type: toxicity, organism-based; set-up: dose 300 mg/kg, route intraperitoneal; details: in vivo; in short: as §1
Mus musculus [14] = experiment: Anticonvulsant activity in Albino mouse by MES test at 300 mg/kg, ip after 30 mins; assay type: functional, organism-based; set-up: dose 300 mg/kg; in short: as §1
Mus musculus [15] = experiment: Neurotoxicity in Albino mouse at 100 mg/kg, ip after 30 mins by RotaRod test; assay type: toxicity, organism-based; set-up: dose 100 mg/kg, route intraperitoneal; details: in vivo, 0.5 h; in short: as §1
Mus musculus [16] = experiment: Antidepressant activity in Albino mouse assessed as duration of immobility at 10 mg/kg, ip by forced-swimming test; assay type: functional; details: route intraperitoneal
In short: (§2)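 Porsolt forced-swim test in albino mice. Drug given ip at 0.5 ml/20 g body weight, 1 h before testing. Controls received 1% aqueous Tween 80. Each mouse was placed singly in a water-filled Plexiglas cylinder for 6 min. Immobility (floating upright with only slight movements to stay afloat) was timed over the last 4 min.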

Mus musculus [17] = experiment: Anticonvulsant activity against metrazole-induced seizures in Albino mouse at 300 mg/kg, ip after 4 hrs by scMet assay; assay type: functional, organism-based; set-up: dose 300 mg/kg; in short: as §1
Mus musculus [18] = experiment: Neurotoxicity in Albino mouse at 30 mg/kg, ip after 4 hrs by RotaRod test; assay type: toxicity, organism-based; set-up: dose 30 mg/kg, route intraperitoneal; details: in vivo; in short: as §1
Mus musculus [19] = experiment: Antidepressant activity in Albino mouse assessed as duration of immobility at 10 mg/kg, ip by forced-swimming test relative to control; assay type: functional; details: route intraperitoneal; in short: as §2
Mus musculus [20] = experiment: Neurotoxicity in Albino mouse at 300 mg/kg, ip after 30 mins by RotaRod test; assay type: toxicity, organism-based; set-up: dose 300 mg/kg, route intraperitoneal; details: in vivo, 0.5 h; in short: as §1

Row | SMILES | Activity (Mus musculus [1]) | Activity (Mus musculus [2]) | Activity (Mus musculus [3]) | Activity (Mus musculus [4]) | Activity (Mus musculus [5]) | Activity (Mus musculus [6]) | Activity (Mus musculus [7]) | Activity (Mus musculus [8]) | Activity (Mus musculus [9]) | Activity (Mus musculus [10]) | Activity (Mus musculus [11]) | Activity (Mus musculus [12]) | Activity (Mus musculus [13]) | Activity (Mus musculus [14]) | Activity (Mus musculus [15]) | Activity (Mus musculus [16]) [s] | Activity (Mus musculus [17]) | Activity (Mus musculus [18]) | Activity (Mus musculus [19]) [%] | Activity (Mus musculus [20])
1 | CNC(=S)N1N=C(c2ccco2)CC1c1ccco1 (stereo not given) | inactive | inactive | Active | Active | inactive | inactive | Not Active | inactive | inactive | Active | Active | Not Active | Not Active | inactive | Not Active | 186 | Active | Not Active | -11.42 | Not Active
2 | NC(=S)N1N=C(c2ccco2)CC1c1ccccc1 (stereo not given) | inactive | inactive | inactive | inactive | inactive | inactive | Not Active | inactive | inactive | inactive | inactive | Not Active | Not Active | inactive | Not Active | 202 | inactive | Not Active | 3.81 | Not Active
